A selection: hits, their analogues and other compounds. The true share with any hit is near 1.9%.
Runt-CBFb FRET: inhibitors of RUNX1 Runt–CBFb binding, primary screen, biochemical, FRET, Cerulean-Runt, Venus-CBFb, uHTS. inhibition, % at 20 µM. hit rate 0.46% among 220,000. Runt-related transcription factor 1 (Homo sapiens) + Core-binding factor subunit beta …. Cerulean-Runt/Venus-CBFb FRET ratio 530/480, 1 h. AID 1496, 2009;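 active = inhibition over about 50% at 20 µM in the single-dose screen, limit read from the data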
Target sequence (Q01196 whole entry, looked up): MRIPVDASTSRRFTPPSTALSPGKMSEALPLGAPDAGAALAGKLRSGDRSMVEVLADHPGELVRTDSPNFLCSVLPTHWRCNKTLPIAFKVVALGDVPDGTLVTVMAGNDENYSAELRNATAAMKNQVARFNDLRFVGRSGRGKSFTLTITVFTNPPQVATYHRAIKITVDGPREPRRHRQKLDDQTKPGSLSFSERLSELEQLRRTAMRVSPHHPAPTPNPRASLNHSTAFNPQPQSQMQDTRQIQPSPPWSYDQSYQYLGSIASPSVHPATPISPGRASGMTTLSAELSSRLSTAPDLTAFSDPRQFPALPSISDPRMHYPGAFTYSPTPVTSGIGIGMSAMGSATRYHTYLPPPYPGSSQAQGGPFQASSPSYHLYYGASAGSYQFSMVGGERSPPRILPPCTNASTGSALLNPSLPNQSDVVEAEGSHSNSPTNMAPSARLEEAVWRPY
Target sequence (Q13951 whole entry, looked up): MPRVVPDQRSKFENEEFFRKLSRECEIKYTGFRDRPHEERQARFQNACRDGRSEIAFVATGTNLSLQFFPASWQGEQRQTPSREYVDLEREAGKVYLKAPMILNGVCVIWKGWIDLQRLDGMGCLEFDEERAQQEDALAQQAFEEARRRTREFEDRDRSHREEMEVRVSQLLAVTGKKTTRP
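Assay system: Cerulean-Runt domain fusion protein, energy donor; Signal: fluorescence energy transfer, 422 nm excitation, 530/480 nm emission; Timing: 1 h compound exposure, room temperature; Control set: unlabeled CBFb; Medium: Tris buffer pH 7.5 with salts and BSA; Compound: single test concentration of 20 µM, 1% DMSO final; Probe or stimulus: Venus-CBFb 100 nM.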
RanGTP-Impb inh: inhibitors of RanGTP-importin-beta interaction, primary screen, biochemical, FRET, CFP-Ran, YFP-importin-beta, homogeneous. Ran GTPase (GTP-bound) - importin-beta complex. cell-free CFP-Ran/YFP-importin-beta FRET ratio. inhibition, % (concentration not given with the values). hit rate 1.1% among 300,000. AID 2216, 2009;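 active = more than half of the replicate wells show a fall in the fluorescence ratio signal beyond about 16%, limit read from the data, passing the limit was not always enough; inconclusive = exactly half of the replicate wells pass the set limit; inactive = fewer than half of replicates pass the limit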
Hck-Nef inh: inhibitors of Nef-activated human Hck kinase, primary screen, biochemical, Z-Lyte FRET, 384-well, Hck-YEEI; Tyrosine-protein kinase HCK (Homo sapiens), P08631; Recombinant Hck-YEEI plus Nef, Z-Lyte FRET kinase assay; inhibition, % at 20 µM; hit rate 0.68% among 220,000; AID 463187, 2010;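 active = Hck-Nef kinase inhibition above about 50%, limit read from the data; inactive = inhibition below that limit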
Runt-SMMHC FRET: inhibitors of RUNX1 Runt–CBFb-SMMHC binding, primary screen, biochemical, FRET, Cerulean-Runt, Venus-CBFb-SMMHC, uHTS | Cerulean-Runt/Venus-CBFb-SMMHC FRET ratio 530/480, 1 h | AID 1434, 2008 | inhibition, % at 20 µM | Runt-related transcription factor 1 (Homo sapiens) + Core-binding factor subunit beta … | hit rate 0.74% among 220,000;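 active = mean inhibition across duplicate retests at 20 µM reaching about 50%, limit read from the data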;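 also: inhibitors lower the FRET ratio by blocking Runt binding to CBFb-SMMHC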
Hck Nef conf: retest of Hck:Nef kinase inhibitor hits, confirmation, biochemical, Z-Lyte FRET, 384-well, p-Tyr peptide counterscreen; shares compounds with Hck-Nef inh; Recombinant Hck-YEEI:Nef, Z-Lyte FRET kinase assay; calls only at 10 µM; hit rate 28% among 1,300;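 active = average inhibition of at least 50%, with Z-scores no higher than 3 in both the phospho-tyrosine peptide and fluorescence counterscreens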
Numbers stand for hits; i = inactive; ? = inconclusive; nt = no result shown; + = active, no number.

SMILES | Runt-CBFb FRET | RanGTP-Impb inh | Hck-Nef inh | Runt-SMMHC FRET | Hck Nef conf
COc1ccc(C(=O)Nc2sc(C)c(-c3ccccc3)c2C#N)cc1OC | i | 79 | i | i | nt
Cc1ccc(C)c(N2CCN(S(=O)(=O)c3ccc4c(c3)CCC(=O)N4)CC2)c1 | 103.8 | i | i | i | nt
Cc1cc(C)c2oc(C(=O)Nc3ccc(S(=O)(=O)Nc4nccs4)cc3)cc(=O)c2c1 | i | i | 51 | i | i
COc1ccc(C(=O)CCc2ccccc2)c(O)c1 | nt | i | nt | nt | nt
COc1ccc(-c2csc(NC(=O)CSc3nc(C)nc4sc(C(=O)O)c(C)c34)n2)cc1 | i | i | 95.8 | i | +
Cc1c(O)c(=O)ccn1C | i | i | i | i | nt
N#C/C(=C\c1ccc(-c2ccc([N+](=O)[O-])cc2Br)o1)C(=O)N1CCN(c2ccccc2)CC1 | i | i | i | i | nt
COC(=O)c1cccc(NC(=O)C(C)(C)C)c1 | i | i | i | i | nt
O=C(O)c1cc(N2C(=O)C3C4C=CC(C4)C3C2=O)ccc1N1CCOCC1 (stereo unspecified) | i | i | i | i | nt
O=C(CN(C(=O)c1csnn1)c1cccc2ccccc12)NC1CCCC1 | i | i | i | i | nt
CCOC(=O)c1c(/N=C/N(C)C)sc(C=O)c1-c1ccccc1 | 102.9 | i | 97.7 | 134.4 | i
COc1ccc(N2CCN(CCNC(=O)c3ccc4c(c3)[nH]c(=S)n3c5ccccc5nc43)CC2)cc1 | i | i | 51.1 | i | i
CC(=O)NS(=O)(=O)c1ccc(NC(=O)c2cc(-c3ccc(C)cc3)nc3ccccc23)cc1 | i | i | i | i | nt
COc1cc(-c2nc(-c3ccc(NC(=O)c4ccc5c(c4)OCO5)cc3)no2)cc(OC)c1OC | i | i | 83.8 | i | +
Cc1cc(O)ccc1Nc1nc(-c2sc(N)nc2C)cs1 | i | i | 62.1 | i | +
COc1ccc(NS(=O)(=O)c2cc(N/C(=N\S(=O)(=O)c3ccccc3)c3ccc(F)cc3)ccc2Cl)cc1 | i | i | i | i | nt
S=C(NCc1ccco1)Nc1ccccc1Cl | i | i | 94.0 | i | i
CC(C)(C)OC(=O)C(C)(C)O/N=C(\C(=O)O)c1csc(N)n1 | i | i | i | i | nt
CC(C)n1cnc2c(Nc3cccc(Cl)c3)nc(NCCCO)nc21 | i | i | 96 | i | +
O=C(NCc1ccccc1F)C1CCCN1C(=O)Nc1ccc(F)cc1 (stereo unspecified) | nt | i | nt | nt | nt
O=C(Nc1cccc(NC(=O)c2ccc(Br)o2)n1)c1ccc(Br)o1 | i | i | 98.1 | i | i
O=C(/C=C/c1ccc(F)cc1)N1CCCN(C(=O)/C=C/c2ccc(F)cc2)CC1 | i | i | i | i | nt
Cc1ccc(NC(=O)CNCCCN2CCOCC2)cc1S(=O)(=O)N1CCCCC1 | i | i | i | i | nt
C=CCOc1ccc(CN(C)CC(O)COc2cccc3ccccc23)cc1 (stereo unspecified) | nt | i | nt | nt | nt
Cc1ccc(OCC(=O)Nc2ccc(-c3nc4ncccc4o3)cc2)c(C)c1 | i | i | 106 | i | i
SMILES | Runt-CBFb FRET | RanGTP-Impb inh | Hck-Nef inh | Runt-SMMHC FRET | Hck Nef conf
O=C(CCNS(=O)(=O)c1cccc2nsnc12)NCc1ccccc1 | nt | i | nt | nt | nt
CCOc1ccc(N2CC(O)=C(c3nc4ccccc4c(=O)[nH]3)C2=N)cc1 | i | i | 55.3 | i | i
COc1ccc(CCNC(=O)c2c(C)nc3ccccn23)cc1OC | i | i | i | i | nt
Cc1ccc(-c2cc(C(F)F)n3ncc(C(=O)NCc4ccco4)c3n2)cc1 | i | nt | 58 | i | i
COc1cc(/C=C(\C#N)C(=O)NC2CCCCC2)ccc1OCc1ccc(C(=O)O)cc1 | i | 21 | 52 | i | i
CCOc1ccc(C(=O)NC2CC(=O)N(c3ccc4c(c3)OCCO4)C2)cc1 (stereo unspecified) | nt | i | nt | nt | nt
Cc1cc(NC(=O)c2c(-c3c(Cl)cccc3Cl)noc2C)n(C)n1 | i | i | i | i | nt
Cc1cccc(NC(=O)CSc2nc(COc3ccccc3)nc3ccccc23)c1C | i | i | 60 | i | i
Oc1cc2c(cc1C(c1ccc(Cl)c(Cl)c1)N1CCCC1)OCO2 (stereo unspecified) | i | i | 70 | i | i
O=C(N/N=C/c1ccc([N+](=O)[O-])o1)c1ccc(NS(=O)(=O)c2cccs2)cc1 | i | i | 55 | i | i
O=C1N/C(=N\N=C\c2ccc3ncccc3c2)SC1Cc1ccc(SC(F)F)cc1 (stereo unspecified) | i | nt | 84.5 | i | +
CC(=O)NS(=O)(=O)c1ccc(NC(=O)c2cc(-c3ccc(C)c(C)c3)nc3ccccc23)cc1 | i | i | 51.9 | i | +
Cc1cc2nc(-c3ccc(SCC(=O)Nc4ccc(S(=O)(=O)NC5CC5)cc4)nc3)[nH]c2cc1C | i | i | 87 | i | +
O=C(CSc1nc(-c2ccc(F)cc2)nc2c1Cc1ccccc1O2)Nc1cccc(C(=O)O)c1 | i | i | 153 | i | +
COCc1cc(C)nc(OCC(=O)N/N=C/c2ccc(-c3cc([N+](=O)[O-])ccc3Cl)o2)c1C#N | nt | i | 93 | i | i
CCOCCCNC(=O)c1ccc(OC2CCN(C(C)=O)CC2)c(OC)c1 | nt | i | nt | nt | nt
CCCCCNC(=O)Cc1ccc(S(=O)(=O)N2CCOCC2)s1 | nt | i | nt | nt | nt
Cc1c([N+](=O)[O-])cnc(Sc2ccccc2)c1[N+](=O)[O-] | nt | i | nt | nt | nt
CCCN(CC(=O)Nc1ccccc1OC)C(=O)c1ccc(=O)[nH]c1 | nt | i | nt | nt | nt
CC(C)c1ccc(-c2nc(N3CCCC3)nc3n[nH]c(N)c23)cc1 | i | i | i | i | nt
N#Cc1nc(-c2cccs2)oc1NCc1ccc2c(c1)OCO2 | i | i | i | i | nt
Cc1nc2ccc(NC(=O)c3cc(S(=O)(=O)N(C)c4ccccc4)ccc3Cl)cc2s1 | i | i | 52 | i | +
CCCCOc1ccc(-c2nnn(C(C)C(=O)OCC)n2)cc1 (stereo unspecified) | i | 91 | i | i | nt
CCN(CC(=O)NC(C)(C)C)C(=O)c1ccc2c(c1)S(=O)(=O)c1ccccc1C2=O | i | i | i | i | nt
Cc1ccc(S(=O)(=O)N2CCN(Cc3ccccc3)CC2)c(C)c1N(C)S(=O)(=O)c1ccccc1 | i | i | i | i | nt
CCOC(=O)c1cc2c(=O)n3ccccc3nc2n(CCCOC)c1=NC(=O)C(C)(C)C | 55.9 | i | 159.0 | i | nt

Screening data deposited in PubChem by several laboratories.
